Drawing on ChEMBL document CHEMBL1142019, “Design and synthesis of novel 9-substituted-7-aryl-3,4,5,6-tetrahydro-2H-pyrido[4,3-b]- and [2,3-b]-1,5-oxazocin-6-ones as NK(1) antagonists” (2005), this text covers Remaining ratio, Kb and Effect for 17 compounds.

Structures are written as SMILES.

The species entered for experiment [1] is Rattus norvegicus. Description: Metabolic stability expressed as the remaining ratio of compound in rat microsomes after incubation in a shaking water bath for 1 hour. Type of experiment: functional. Put shortly:
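Compound incubated with rat microsomes for 60 min at 37 °C in a shaking water bath. Stability is reported as the remaining ratio, the percentage of parent compound left.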

Experiment [2] deals with Substance-P receptor (Cavia porcellus) (UniProt P30547). Briefly: Antagonist activity against tachykinin receptor 1 activity in guinea pig ileum in vitro. Type of experiment: functional, tissue-based. Put shortly:
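Isolated guinea pig ileum preparation; NK1 antagonism expressed as a K_B value.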

Experiment [3] is described as follows: Effective bladder capacity increasing effect of compound (0.3 mg/kg i.v.) expressed as the ratio of increase in effective bladder capacity compared to saline treated animals in vivo. Type of experiment: functional, Cavia porcellus. The following applies: in the assay text read “compared with the predrug values” for “compared to saline treated animals”. Put shortly: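 Spinalized guinea pigs given test agent iv at 0.3 mg/kg. Effective bladder capacity was the volume of saline injected into the bladder. The result is the ratio of the increase in effective bladder capacity relative to each animal's predrug value.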

Substance-P receptor (Cavia porcellus), sequence (P30547 whole entry): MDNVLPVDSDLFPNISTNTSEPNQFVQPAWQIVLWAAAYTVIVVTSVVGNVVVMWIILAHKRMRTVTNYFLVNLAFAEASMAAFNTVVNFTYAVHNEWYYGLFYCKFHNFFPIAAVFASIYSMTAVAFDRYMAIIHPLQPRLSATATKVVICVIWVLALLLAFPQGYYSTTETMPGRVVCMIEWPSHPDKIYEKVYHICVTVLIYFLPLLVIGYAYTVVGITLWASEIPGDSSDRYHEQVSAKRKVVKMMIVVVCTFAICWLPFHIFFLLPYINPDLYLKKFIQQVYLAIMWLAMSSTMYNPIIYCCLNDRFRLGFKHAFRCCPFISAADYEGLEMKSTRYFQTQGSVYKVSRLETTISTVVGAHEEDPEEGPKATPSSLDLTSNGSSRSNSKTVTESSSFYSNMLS

Regarding `COc1cc(N2CCOCC2)nc(-c2ccccc2)c1C(=O)N(C)Cc1cc(C(F)(F)F)cc(C(F)(F)F)c1`, in experiment [1], the Remaining ratio amounted to 100%. For the same compound, in experiment [2], the Kb was 26.3 nM.
On to `Cc1ccccc1-c1cc(N2CCC(N3CCCC3)CC2)nc2c1C(=O)N(Cc1cc(C(F)(F)F)cc(C(F)(F)F)c1)CCCO2`, for which the Remaining ratio in experiment [1] is 100%. Besides, in experiment [2], the Kb was found to be 0.21 nM. The Effect in experiment [3] is listed as 24.2%.
As to `O=C1c2c(-c3ccccc3)cc(N3CCCC3)nc2OCCCN1Cc1cc(C(F)(F)F)cc(C(F)(F)F)c1`, the Remaining ratio in experiment [1] amounted to 71%. In experiment [2], this compound came in with a Kb of 13.8 nM.
`O=C1c2c(-c3ccccc3)cc(N3CCCCC3)nc2OCCCN1Cc1cc(C(F)(F)F)cc(C(F)(F)F)c1`: in experiment [1], the Remaining ratio worked out at 70%. This compound registered a Kb in experiment [2] of 13.2 nM.
As for `Cc1ccccc1-c1nc(N2CCC(N3CCCC3)CC2)cc2c1C(=O)N(Cc1cc(C(F)(F)F)cc(C(F)(F)F)c1)CCCO2`, the Remaining ratio in experiment [1] worked out at 100%. In addition, in experiment [3], the Effect amounted to 3.97%.
With `O=C1c2c(-c3ccccc3Cl)cc(N3CCC(N4CCCC4)CC3)nc2OCCCN1Cc1cc(C(F)(F)F)cc(C(F)(F)F)c1`, the Remaining ratio in experiment [1] is 89%. Moreover, the Kb in experiment [2] came out at 0.207 nM.
`O=C1c2c(cc(N3CCOCC3)nc2-c2ccccc2)OCCCN1Cc1cc(C(F)(F)F)cc(C(F)(F)F)c1`: in experiment [1], the Remaining ratio was found to be 100%. The Kb in experiment [2] came out at 2.63 nM.
Taken in the same sequence, the figures for `O=C1c2c(ccnc2-c2ccccc2)OCCCN1Cc1cc(C(F)(F)F)cc(C(F)(F)F)c1` were 100% and 69.2 nM.
For `O=C1c2c(-c3ccccc3F)cc(N3CCC(N4CCCC4)CC3)nc2OCCCN1Cc1cc(C(F)(F)F)cc(C(F)(F)F)c1` the same measures were 100% and 0.382 nM.
For `O=C1c2c(-c3ccccc3)cc(N3CCC(N4CCCC4)CC3)nc2OCCCN1Cc1cc(C(F)(F)F)cc(C(F)(F)F)c1` the same measures were 86% and 0.224 nM.
For `CN(Cc1cc(C(F)(F)F)cc(C(F)(F)F)c1)C(=O)c1cccnc1-c1ccccc1`, in experiment [1], the Remaining ratio worked out at 70%. Besides, the Kb in experiment [2] was 151 nM.
Taken in the same sequence, the figures for `FC(F)(F)c1cc(COc2cccnc2-c2ccccc2)cc(C(F)(F)F)c1` were 9% and 25.7 nM.
Turning to `Cc1ccc(-c2c3n(c(=O)c4ncccc24)CC[C@@H](C)CN(Cc2cc(C(F)(F)F)cc(C(F)(F)F)c2)C3=O)cc1`, the Effect in experiment [3] turned out to be 12%.
For `O=C1c2c(-c3ccccc3)cc(N3CCC(N4CCCCC4)CC3)nc2OCCCN1Cc1cc(C(F)(F)F)cc(C(F)(F)F)c1`, the Remaining ratio in experiment [1] was found to be 100%. This compound also showed a Kb in experiment [2] of 2.34 nM.
Taken in the same sequence, the figures for `CN(Cc1cc(C(F)(F)F)cc(C(F)(F)F)c1)C(=O)c1ccc(N2CCOCC2)nc1-c1ccccc1` were 100% and 129 nM.
With `O=C1c2c(-c3ccccc3)cc(N3CCOCC3)nc2OCCCN1Cc1cc(C(F)(F)F)cc(C(F)(F)F)c1`, the Remaining ratio in experiment [1] was 100%. Moreover, the Kb in experiment [2] turned out to be 2.57 nM.
For the compound `CN1CCN(c2cc(-c3ccccc3)c3c(n2)OCCCN(Cc2cc(C(F)(F)F)cc(C(F)(F)F)c2)C3=O)CC1`, the Remaining ratio in experiment [1] was 100%. The same compound had a Kb in experiment [2] of 1.16 nM.

Usually Kb stands for the affinity of an antagonist, worked out from how it opposes an agonist.
